Calls of active or inactive are those of the source. The calls are words filed in the database; no cut-off is given here.
Key:
Blood [1] = assay: Antiinflammatory activity in human whole blood assessed as inhibition of IL-1beta-induced IL-8 production after overnight incubation by ELISA; format: functional, tissue-based
Outline: (§1)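 Whole blood from two donors per experiment was collected into ACD-A. Compounds were added and the blood was incubated about 20 h at 37 °C under 5% CO2. Blood was then stimulated for 5 h with LPS (final 100 ng/mL, for TNFα) or IL-1β (final 10 ng/mL, for IL-8). Plasma TNFα or IL-8 was measured by ELISA. Efficacy was expressed as % of dexamethasone, and values are means of at least two experiments.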

SAOS-2 = assay: Induction of alkaline phosphatase expression in human Saos2 cells after 3 days by spectrophotometry; format: cell-based; settings: SAOS-2, 72 h
Blood [2] = assay: Antiinflammatory activity in human whole blood assessed as inhibition of TNF-alpha-induced IL-8 production after overnight incubation by ELISA; format: functional, tissue-based
MG-63 [3] = assay: Induction of glutamine synthase expression in human MG63 cells after overnight incubation by spectrophotometry relative to prednisolone; format: cell-based
Rattus norvegicus [4] = assay: Antiinflammatory activity in Freund's complete adjuvant-induced Lewis rat arthritis model assessed as reduction in paw swelling at 5 mg/kg/day, po qd for 21 days; format: functional, organism-based
Outline: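 Male Lewis rats were inoculated with Mycobacterium butyricum in incomplete Freund's adjuvant. Oral dosing was daily and preventative, running from day 0 to day 21. Onset and progression of arthritis were followed, and ED50 was estimated from the dose response.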

MG-63 [5] = assay: Induction of glutamine synthase expression in human MG63 cells after overnight incubation by spectrophotometry; format: cell-based
Blood [6] = assay: Antiinflammatory activity in human whole blood assessed as inhibition of TNF-alpha-induced IL-8 production after overnight incubation by ELISA relative to dexamethasone; format: functional
Rattus norvegicus [7] = assay: Antiinflammatory activity in Sprague-Dawley rat assessed as carrageenan-induced paw edema at 30 mg/kg, po administered as a single dose 2 hrs before carrageenan challenge measured 4 hrs post carrageenan challenge by plethysmometry relative to control
Blood [8] = assay: Antiinflammatory activity in human whole blood assessed as inhibition of LPS-induced TNFalpha production after overnight incubation by ELISA; format: functional, tissue-based; outline: as §1
Blood [9] = assay: Antiinflammatory activity in human whole blood assessed as inhibition of IL-1beta-induced IL-8 production after overnight incubation by ELISA relative to Dexamethasone; format: functional; outline: as §1
Blood [10] = assay: Antiinflammatory activity in human whole blood assessed as inhibition of LPS-induced TNFalpha production after overnight incubation by ELISA relative to Dexamethasone; format: functional; outline: as §1
[11] = molecular target: T1, Mineralocorticoid receptor (Homo sapiens, UniProt P08235); assay: Agonist activity at human mineralocorticoid receptor expressed in human A549 cells by fluorescence polarization assay; format: functional, cell-based
T1 sequence (P08235 whole entry): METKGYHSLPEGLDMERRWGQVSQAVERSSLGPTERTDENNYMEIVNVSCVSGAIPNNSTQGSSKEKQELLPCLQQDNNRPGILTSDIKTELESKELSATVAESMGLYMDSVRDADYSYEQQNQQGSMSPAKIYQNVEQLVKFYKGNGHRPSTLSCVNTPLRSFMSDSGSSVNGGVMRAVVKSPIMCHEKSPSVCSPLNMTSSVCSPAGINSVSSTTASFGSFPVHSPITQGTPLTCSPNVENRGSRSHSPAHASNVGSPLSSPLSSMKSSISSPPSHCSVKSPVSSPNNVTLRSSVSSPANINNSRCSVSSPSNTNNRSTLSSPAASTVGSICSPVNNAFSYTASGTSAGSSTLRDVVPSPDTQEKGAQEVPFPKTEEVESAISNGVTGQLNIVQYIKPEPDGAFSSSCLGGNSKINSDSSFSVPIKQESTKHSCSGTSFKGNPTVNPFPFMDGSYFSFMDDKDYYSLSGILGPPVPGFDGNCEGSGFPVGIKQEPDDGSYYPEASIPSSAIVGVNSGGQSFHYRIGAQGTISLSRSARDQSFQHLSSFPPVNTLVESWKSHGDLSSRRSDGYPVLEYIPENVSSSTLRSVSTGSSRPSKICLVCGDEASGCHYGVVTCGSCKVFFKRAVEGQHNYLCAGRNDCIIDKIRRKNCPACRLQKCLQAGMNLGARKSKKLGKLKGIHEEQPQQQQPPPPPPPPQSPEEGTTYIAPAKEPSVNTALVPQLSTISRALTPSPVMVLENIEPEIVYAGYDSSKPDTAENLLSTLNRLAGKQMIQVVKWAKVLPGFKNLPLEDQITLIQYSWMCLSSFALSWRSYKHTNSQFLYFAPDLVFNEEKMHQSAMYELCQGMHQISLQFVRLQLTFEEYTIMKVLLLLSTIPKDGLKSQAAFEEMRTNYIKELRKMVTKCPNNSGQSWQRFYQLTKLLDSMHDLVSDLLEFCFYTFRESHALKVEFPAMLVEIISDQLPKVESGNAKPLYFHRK

C[C@]12C=CC(=O)C=C1CC[C@@H]1[C@@H]2[C@@H](O)C[C@@]2(C)[C@H]1CC[C@]2(O)C(=O)CO [PREDNISOLONE]
EC50 (Blood [1]): 104 nM | Emax (SAOS-2): 68% | EC50 (Blood [2]): 124 nM | Emax (MG-63 [3]): 100% | Activity (Rattus norvegicus [4]): Active | EC50 (MG-63 [5]): 19 nM | Imax (Blood [6]): 94% | level, % of control at 30 mg/kg (Rattus norvegicus [7]): 49% | EC50 (Blood [8]): 89 nM | Imax (Blood [9]): 94% | Imax (Blood [10]): 94% | EC50 [11]: 2 nM

Reference: ChEMBL document CHEMBL1909630, “Azaxanthene based selective glucocorticoid receptor modulators: design, synthesis, and pharmacological evaluation of (S)-4-(5-(1-((1,3,4-thiadiazol-2-yl)amino)-2-methyl-1-oxopropan-2-yl)-5H-chromeno[2,3-b]pyridin-2-yl)-2-fluoro-N,N-dimethylbenzamide (BMS-776532) and its methylene homologue …” (J Med Chem, 2011)
